# In the library only some 4.2% were active in any assay of this set; here they are far more common.
# M18AAP inhibitor: PfM18AAP inhibitors, malaria aminopeptidase, primary screen, biochemical, QFRET, recombinant enzyme; H-Glu-NHMec fluorogenic cleavage; inhibition, % at 7.35 µM; AID 1822, 2009; 1.2% of 290,000 active; M18 aspartyl aminopeptidase (Plasmodium falciparum 3D7);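 active = inhibition above the campaign mean inhibition over all tested compounds plus 3 SD, cut at about 28% in these data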;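 note: 0% = plate median of test compound wells and 100% = 2 mM ZnCl2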
# SENP1 FRET inh: human SENP1 catalytic domain inhibitors, primary screen, biochemical, FRET, uHTS | Sentrin-specific protease 1 (Homo sapiens), Q9P0U3 | recombinant SENP1 catalytic domain, CyPet-SUMO1-YPet FRET cleavage | inhibition, % at 10 µM | 0.21% of 360,000 active;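 active = inhibition at least 30% at 10 µM, raw YFP signal under a set limit, fluorescence ratio 0.5 to 1.5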;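 note: 0% = enzyme with DMSO and 100% = no enzyme wells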
# Target sequence (Q9P0U3 419-644 limits assumed): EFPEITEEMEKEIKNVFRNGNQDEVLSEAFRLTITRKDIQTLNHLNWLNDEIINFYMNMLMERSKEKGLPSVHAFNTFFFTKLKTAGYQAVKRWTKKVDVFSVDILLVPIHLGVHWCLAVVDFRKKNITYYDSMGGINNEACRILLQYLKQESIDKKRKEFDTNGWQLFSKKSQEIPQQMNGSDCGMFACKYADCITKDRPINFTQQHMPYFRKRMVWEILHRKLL
#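 Assay system – human recombinant His6-tagged SENP1 catalytic domain enzyme · Input – SENP1 enzyme, 20 pM final · Buffer or medium – Tris pH 8 buffer plus EDTA, NaCl, BME, BSA, NP40, catalase · Schedule – 50 min reaction at room temperature · Technique – FRET read of cyan and yellow fluorescence · Control set – no-enzyme wells low, DMSO-plus-enzyme wells high control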
# FXN GAA850 act: FXN promoter activators, primary screen, cell-based, luciferase luminescence, HEK293 lucGAA850; 0.56% of 360,000 active; activation, % at 6 µM; HEK293 lucGAA850 FXN promoter luciferase reporter, 24 h; percent of 10 µM SAHA response; AID 540364, 2011;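 active = activation above the average of all compounds screened plus 3 SD, cutoff fixed separately per campaign, cut at about 7.5% in these data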;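 note: 0% = DMSO wells and 100% = 10 µM SAHA wells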
# HDAC3 inh: HDAC3 deacetylase inhibitors, primary screen, biochemical, fluorescence, cell-free homogeneous; Histone deacetylase 3 (Homo sapiens), O15379; recombinant HDAC3, fluorogenic peptide/trypsin coupled; inhibition, % at 8.3 µM; 0.15% of 320,000 active; AID 2718, 2010; in the data active = inhibition above about 26%, passing the limit was not always enough
# AHR activator: AHR activators, primary screen, cell-based, luminescence, luciferase reporter, human; AHR-responsive luciferase reporter cells; Aryl hydrocarbon receptor (Homo sapiens), P35869; activation, % at 5 µM; 2.5% of 320,000 active; AID 2796, 2010; in the data active = activation above about 47%;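 note: 0% = vehicle wells and 100% = reference agonist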
# CTSL1 counter: Fasciola hepatica cathepsin L1 inhibitors, primary screen, counter-screen for PFM18AAP inhibitor project, biochemical, QFRET, fluorogenic peptide substrate. recombinant F. hepatica cathepsin L1, Z-Leu-Arg-MCA fluorescence. inhibition, % at 5.96 µM. 0.49% of 300,000 active. AID 1906, 2009;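 active = inhibition above the mean of all tested compounds plus 3 SD, set per screening campaign, cut at about 17% in these data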;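 note: 0% = plate median of test compound wells and 100% = 1 µM Z-Phe-Ala-diazomethylketone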
# * = called active by the depositor; x = no result shown; ! = not active in a repeat.
SMILES,M18AAP inhibitor,SENP1 FRET inh,FXN GAA850 act,HDAC3 inh,AHR activator,CTSL1 counter
C/C(=N\Nc1cccc2ccccc12)c1c(O)n(Cc2ccccc2)c(=O)[nH]c1=O,-5,-47,0,2,51*,-6
C[CH2][Hg][S]c1ccccc1C(=O)O,x,0,-3,56*,27,-4
CCC(=NCCCn1ccnc1)c1c(O)n(-c2ccccc2)c(=O)[nH]c1=O,4,0,0,10,2,-4
C(#CCN1CCOCC1)COC/C=C/c1ccccc1,31*,-6,1,1,0,3
CCOP(=O)(OCC)C(NC(=O)c1ccccc1)C(Cl)(Cl)Cl (stereo not given),-3,1,-3,-4,3,-4
Cc1ccccc1CN1Cc2cnnn2-c2ccccc2C1C#N (stereo not given),x,-1,0,x,x,x
CCOP(=O)(OCC)C(O)c1cccc([N+](=O)[O-])c1 (stereo not given),0,0,-2,2,1,-1
CCCOP(=O)(OCCC)C(NC(=O)c1cc(OC)c(OC)c(OC)c1)c1ccccc1 (stereo not given),0,3,-2,3,37,17*
N[C@@H](Cc1c[nH]c2ccccc12)c1nnc(SCc2ccccc2)o1,-31,-3,0,-7,74*,-2
Oc1ccc2c3c1O[C@H]1[C@@H](O)CC[C@@]4(O)[C@@H](C2)N(CC2CCC2)CC[C@]314,x,33*!,1,-2,-1,1
CCN1/C(=C\C=C\C2=[N+](CC)c3ccccc3C2(C)C)C(C)(C)c2ccccc21,5,64*,-15,5,-18,2
Fc1cccc(F)c1-c1nc(-c2ccc(Cl)cc2)no1,-4,1,5,0,73*,1
CN(C)[C@@H]1C(=O)C(C(N)=O)=C(O)[C@@]2(O)C(=O)C3=C(O)c4c(O)cccc4[C@@](C)(O)[C@H]3[C@H](O)[C@@H]12,10,22,2,-2,3,6
CCN1CCN(Cc2cccnc2)CC1,-1,-2,1,-1,1,19*
CN(C)[C@@H]1C(=O)C(C(N)=O)=C(O)[C@@]2(O)C(=O)C3=C(O)c4c(O)cccc4[C@@](C)(O)C3C[C@@H]12 (stereo not given in full),x,25,19*,-3,0,-1
O=c1c2ccccc2nc(-c2cccs2)n1-c1ccccc1,-4,1,1,6,4,13
C=C(C)[C@@H]1C2C(=O)O[C@H]1[C@H]1OC(=O)[C@@]34OC3C[C@]2(O)[C@@]14C (stereo not given in full),x,1,3,-2,-1,-1
Cc1cccc2c1=NC(=O)/C(=C/c1c(O)[nH]c(=O)[nH]c1=O)C=2,5,1,5,5,8,-1
CC(C)C[C@H]1C(=O)N2CCCC2[C@]2(O)O[C@](NC(=O)[C@@H]3C=C4c5cccc6[nH]cc(c56)CC4N(C)C3)(C(C)C)C(=O)N12 (stereo not given in full),9,-29,-1,-6,4,31*
CCN1CCN(Cc2ccc(OC(F)(F)F)cc2)CC1,-15,1,3,-4,-1,1
CCOC(=O)c1nsnc1NCCCl,-3,-2,-1,-1,0,-4
CCc1cccc(C)c1NC(=S)N1CC2CC(C1)c1cccc(=O)n1C2 (stereo not given),-4,4,2,-16,6,-2
CCC(=NCCCn1ccnc1)c1c(O)n(Cc2ccccc2)c(=O)[nH]c1=O,6,3,0,1,48*,0
CCOC(=O)c1[nH]c2ccc(OC)cc2c1C(SCC(=O)O)c1ccc(C(F)(F)F)cc1 (stereo not given),2,3,0,-12,4,-1
COc1ccc(C2NCCc3[nH]cnc32)cc1 (stereo not given),-10,3,0,-8,-1,-3
SMILES,M18AAP inhibitor,SENP1 FRET inh,FXN GAA850 act,HDAC3 inh,AHR activator,CTSL1 counter
COc1cc(/C=C(/C)[N+](=O)[O-])ccc1OCc1ccccc1Cl,30*,1,-2,x,18,2
COC(=O)c1nc(-c2ccc3c(n2)C(=O)C(N)=C(OC)C3=O)c(N)c(-c2ccc(OC)c(OC)c2O)c1C,32*,10,0,2,-3,110*
CC(C(=O)Nc1ccc(Br)cc1C(=O)c1ccccc1)N1CCOCC1 (stereo not given),5,1,1,0,0,-2
CCOC(=O)c1c(C)n(Cc2ccccc2)c2ccc(OCC(O)Cn3nc(C)nc3C)cc12 (stereo not given),2,3,2,-2,12,2
O=c1[nH]c(Cl)ccc1CN1CCOCC1,x,3,0,-2,4,-5
Cc1cc(C)cc(N2C(=O)/C(=C\c3ccc(N4CCN(C)CC4)o3)C(=O)NC2=S)c1,6,76*,1,-12,-2,3
NC(=O)Cn1cc(C=C2C(=O)NC(=O)NC2=O)c2ccccc21,29*,2,1,1,x,x
CCOC(=O)c1c(N)n(Cc2ccco2)c2nc3ccccc3nc12,20,-25,-1,-88,75*,3
Cc1ccc(S(=O)(=O)N[C@@H](CCCCN)C(=O)CCl)cc1,x,-27,2,5,-1,85*
Nc1cccc(N=Cc2c(O)n(Cc3ccc(F)cc3)c(=O)[nH]c2=O)c1,2,-26,1,-1,2,6
CCOC(=O)c1c(C)n(Cc2ccccc2)c2ccc(OCC(O)Cn3nc(C)cc3C)cc12 (stereo not given),7,2,0,20,55*,3
NC(N)=Nc1ccc2[nH]c3c(c2c1)C[C@@]1(O)[C@H]2Cc4ccc(O)c5c4[C@@]1(CCN2CC1CC1)[C@H]3O5,x,-1,11*,60*,14,-2
Cc1ccc(/C=C2\C(=O)NC(=S)N(c3ccc(F)cc3)C2=O)o1,-2,-12,2,4,x,x
CCOC(=O)C(NC(=O)CCl)(Nc1ccc(C(O)(C(=O)OCC)C(F)(F)F)cc1)C(F)(F)F (stereo not given),-1,3,0,20,17,35*
COc1ccc2ccccc2c1CNCCc1ccccc1,-1,1,1,2,7,-5
CCN(CC)c1ccc(/C=C2\C(=O)NC(=S)N(C)C2=O)o1,6,86*,6,12,5,2
O=c1cccc2n1C[C@H]1C[C@@H]2CN2CCCC[C@@H]12,-2,2,1,-1,1,2
COc1cc(/C=C/[N+](=O)[O-])ccc1O,29*,3,4,-3,1,7
NC1=NC(=O)C(c2ccccc2)O1 (stereo not given),-3,x,x,x,x,x
